Target: Prothrombin (Homo sapiens, UniProt P00734)
Assay: Inhibition of thrombin (unknown origin) using CH3SO2-D-Cha-Gly-Arg-pNA.AcOH as substrate measured every 20 sec for 30 mins in presence of NaCl by UV-Visible spectrophotometric method
Method in brief: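 Kinetic chromogenic assay at 25 ± 0.2 °C in 0.02 M Hepes, 0.154 M NaCl (Na⁺ for enzyme activation), final DMSO 6.5 %, pH 7.4 ± 0.05. Thrombin about 8-12 nM final, substrate 100 µM final, inhibitor 0.5-10× preliminary IC50. Enzyme added last to premixed substrate and inhibitor, A405 read. Rates gave dose-response IC50, then Ki via Cheng-Prusoff, and ΔG = RTlnKi.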

Row | Ki | Compound
1 | 0.72 µM | N=C(N)c1ccc(CNC(=O)[C@@H]2CCCN2C(=O)CCc2ccccc2)cc1
2 | 68 µM | CS(=O)(=O)N1CCC[C@H]1C(=O)NCc1ccc(C(=N)N)cc1
3 | 250 µM | CCN1CCC[C@H]1C(=O)NCc1ccc(C(=N)N)cc1
4 | 4.2 µM | CC(C)(C)CC(=O)N1CCC[C@H]1C(=O)NCc1ccc(C(=N)N)cc1
5 | 11.9 µM | CC(C)(C)OC(=O)N1CCC[C@H]1C(=O)NCc1ccc(C(=N)N)cc1
6 | 17.9 µM | N=C(N)c1ccc(CNC(=O)[C@@H]2CCCN2C(=O)C(F)F)cc1
7 | 14.5 µM | N=C(N)c1ccc(CNC(=O)[C@@H]2CCCN2C(=O)NCc2ccccc2)cc1
8 | 59 µM | N=C(N)c1ccc(CNC(=O)[C@@H]2CCCN2C(N)=O)cc1
9 | 4 µM | N=C(N)c1ccc(CNC(=O)[C@@H]2CCCN2C(=O)OCc2ccccc2)cc1
10 | 163 µM | N=C(N)c1ccc(CNC(=O)[C@@H]2CCCN2S(N)(=O)=O)cc1
11 | 68 µM | CC(=O)N1CCC[C@H]1C(=O)NCc1ccc(C(=N)N)cc1
12 | 13.5 µM | N=C(N)c1ccc(CNC(=O)[C@@H]2CCCN2C(=O)C(F)(F)F)cc1
13 | 36 µM | CC(C)(C)NC(=O)N1CCC[C@H]1C(=O)NCc1ccc(C(=N)N)cc1
14 | 7.1 µM | N=C(N)c1ccc(CNC(=O)[C@@H]2CCCN2S(=O)(=O)C(F)(F)F)cc1

Row | Compound | Ki
15 | N=C(N)c1ccc(CNC(=O)[C@@H]2CCCN2C(=O)CF)cc1 | 44 µM

Reference: ChEMBL document CHEMBL4041515, “Modulating hydrogen-bond basicity within the context of protein-ligand binding: A case study with thrombin inhibitors that reveals a dominating role for desolvation” (Eur J Med Chem, 2017)
